Data from ChEMBL document CHEMBL1153955, “Indolylarylsulfones bearing natural and unnatural amino acids. Discovery of potent inhibitors of HIV-1 non-nucleoside wild type and resistant mutant strains reverse transcriptase and coxsackie B4 virus” (J Med Chem, 2009).

Experiments:
[1] = system: Mammalian orthoreovirus 1; experiment: Antiviral activity against Reovirus 1 in african green monkey Vero cells assessed as protection against virus-induced cytopathicity; format: functional, organism-based; details: Mammalian orthoreovirus 1, Vero
Procedure, shortened: (§1)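 Confluent cell monolayers inoculated with 100 CCID₅₀ virus. After 1-2 h adsorption, residual virus removed and cultures incubated with varying compound concentrations. Cytopathicity scored once it reached completion in untreated infected controls. EC₅₀ = dose reducing virus-induced cytopathogenicity by 50%.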

[2] = Cytotoxicity against feline CRFK cells by MTS assay; format: cell-based, Felis catus; details: cat
[3] = Cytotoxicity against human HeLa cells assessed as drug level causing microscopically detectable alteration of normal cell morphology after 3 days; format: cell-based
Procedure, shortened: (§2)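 Serial compound dilutions added to confluent HeLa or Vero monolayers. MCC = minimum concentration causing microscopically detectable alteration of cell morphology after 3 days of incubation.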

[4] = Antiproliferative activity against human Molt4/C8 cells after 3 days; format: cell-based; details: MOLT-4, 72 h
Procedure, shortened: (§3)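 Cells seeded at 5 × 10⁴ to 7.5 × 10⁴ cells/200 µL with or without serial compound dilutions; incubated at 37 °C for 2 days (L1210) or 3 days (Molt4/C8, CEM). Cell numbers counted with a Coulter counter. CC₅₀ = concentration reducing proliferation by 50% versus untreated controls, read from plots of cell number (% of control) against concentration. Means of at least two independent experiments.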

[5] = system: Human immunodeficiency virus 2; experiment: Antiviral activity against HIV2 ROD in human CEM cells assessed as protection against virus-induced cytopathicity after 4 days; format: functional, organism-based; details: Human immunodeficiency virus 2, ROD, CCRF-CEM, 96 h
Procedure, shortened: (§4)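 CEM cells (~3 × 10⁵ cells/mL) infected with ~100 CCID₅₀ per mL of HIV-1 (IIIB) or HIV-2 (ROD), then seeded into wells containing compound dilutions. After 4 days at 37 °C, syncytium (giant cell) formation was examined microscopically. EC₅₀ = concentration protecting CEM cells from HIV cytopathicity by 50%.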

[6] = target: Human immunodeficiency virus type 1 reverse transcriptase (Human immunodeficiency virus 1, UniProt Q72547, Y181I); experiment: Inhibition of HIV1 reverse transcriptase p66/p51 Y181I mutant; details: read-out: IC50
Procedure, shortened: (§5)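 Substrate was 0.5 µg poly(rA)/oligo(dT) 10:1 (0.3 µM 3′-OH ends) with 10 µM [³H]dTTP, at 37 °C. Acid-precipitable radioactivity was counted on GF/C filters after TCA washes.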

[7] = Cytotoxicity against MDCK cells assessed as drug level causing microscopically detectable alteration of normal cell morphology; format: cell-based, Canis lupus familiaris; details: dog
[8] = system: Vesicular stomatitis virus; experiment: Antiviral activity against VSV in human HEL cells assessed as protection against virus-induced cytopathicity; format: functional, organism-based
[9] = system: Respiratory syncytial virus; experiment: Antiviral activity against RSV Long in human HeLa cells assessed as protection against virus-induced cytopathicity; format: functional, organism-based; procedure, shortened: as §1
Influenza A virus [10] = experiment: Antiviral activity against influenza H1N1 virus in MDCK cells assessed as reduction of virus-induced cytopathicity by MTS method; format: functional, organism-based; details: Influenza A virus, H1N1, MDCK
Influenza B virus [11] = experiment: Antiviral activity against influenza B virus in MDCK cells assessed as reduction of virus-induced cytopathicity by visual cytopathic effect scoring method; format: functional, organism-based
Punta Toro virus = experiment: Antiviral activity against Punta Toro virus in african green monkey Vero cells assessed as protection against virus-induced cytopathicity; format: functional, organism-based; procedure, shortened: as §1
Human respirovirus 3 = experiment: Antiviral activity against Parainfluenza virus type 3 in african green monkey Vero cells assessed as protection against virus-induced cytopathicity; format: functional, organism-based; details: Human respirovirus 3, Vero; procedure, shortened: as §1
Vaccinia virus = experiment: Antiviral activity against Vaccinia virus Lederle in human HEL cells assessed as protection against virus-induced cytopathicity; format: functional, organism-based; details: Orthopoxvirus vaccinia
[12] = system: Vesicular stomatitis virus; experiment: Antiviral activity against VSV in human HeLa cells assessed as protection against virus-induced cytopathicity; format: functional, organism-based
Coxsackievirus B4 [13] = experiment: Antiviral activity against Coxsackievirus B4 in african green monkey Vero cells assessed as protection against virus-induced cytopathicity; format: functional, organism-based; details: Enterovirus B; procedure, shortened: as §1
CCRF-CEM = experiment: Antiproliferative activity against human CEM cells after 3 days; format: cell-based; details: 72 h; procedure, shortened: as §3
[14] = Cytotoxicity against african green monkey Vero cells assessed as drug level causing microscopically detectable alteration of normal cell morphology after 3 days; format: cell-based; details: chlorocebus sabaeus; procedure, shortened: as §2
Sindbis virus = experiment: Antiviral activity against Sindbis virus in african green monkey Vero cells assessed as protection against virus-induced cytopathicity; format: functional, organism-based; procedure, shortened: as §1
Influenza A virus [15] = experiment: Antiviral activity against influenza H1N1 virus in MDCK cells assessed as reduction of virus-induced cytopathicity by visual cytopathic effect scoring method; format: functional, organism-based
Human alphaherpesvirus 1 [16] = experiment: Antiviral activity against HSV1 KOS in human HEL cells assessed as protection against virus-induced cytopathicity; format: functional, organism-based; details: Human alphaherpesvirus 1, KOS
Human alphaherpesvirus 1 [17] = experiment: Antiviral activity against thymidine kinase deficient and acyclovir resistant HSV1 KOS in human HEL cells assessed as protection against virus-induced cytopathicity; format: functional, organism-based; details: Human alphaherpesvirus 1, KOS
[18] = target: Human immunodeficiency virus type 1 reverse transcriptase (Human immunodeficiency virus 1, UniProt Q72547, K103N); experiment: Inhibition of HIV1 reverse transcriptase p66/p51 K103N mutant; details: read-out: IC50; procedure, shortened: as §5
Feline coronavirus = experiment: Antiviral activity against Feline coronavirus in feline […] cells assessed as inhibition of virus-induced cytopathicity; format: functional, organism-based; details: Alphacoronavirus 1
L1210 = experiment: Antiproliferative activity against mouse L1210 cells after 2 days; format: cell-based; details: L1210, 48 h; procedure, shortened: as §3
[19] = Cytotoxicity against human HEL cells assessed as drug level causing microscopically detectable alteration of normal cell morphology after 3 days; format: cell-based
Influenza A virus H3N2 [20] = experiment: Antiviral activity against influenza H3N2 virus in MDCK cells assessed as reduction of virus-induced cytopathicity by visual cytopathic effect scoring method; format: functional, organism-based
[21] = Cytotoxicity against MDCK cells by MTS assay; format: cell-based, Canis lupus familiaris; details: dog
[22] = target: Human immunodeficiency virus type 1 reverse transcriptase (Human immunodeficiency virus 1, UniProt Q72547, L100I); experiment: Inhibition of HIV1 reverse transcriptase p66/p51 L100I mutant; details: read-out: IC50; procedure, shortened: as §5
Felid alphaherpesvirus 1 = experiment: Antiviral activity against Feline herpesvirus in feline […] cells assessed as inhibition of virus-induced cytopathicity; format: functional, organism-based
[23] = target: Human immunodeficiency virus type 1 reverse transcriptase (Human immunodeficiency virus 1, UniProt Q72547); experiment: Inhibition of HIV1 reverse transcriptase p66/p51; details: read-out: IC50
Influenza A virus H3N2 [24] = experiment: Antiviral activity against influenza H3N2 virus in MDCK cells assessed as reduction of virus-induced cytopathicity by MTS method; format: functional, organism-based
[25] = system: Human immunodeficiency virus 1; experiment: Antiviral activity against HIV1 3B in human CEM cells assessed as protection against virus-induced cytopathicity after 4 days; format: functional, organism-based; details: Human immunodeficiency virus 1, 3B, CCRF-CEM, 96 h; procedure, shortened: as §4
Influenza B virus [26] = experiment: Antiviral activity against influenza B virus in MDCK cells assessed as reduction of virus-induced cytopathicity by MTS method; format: functional, organism-based
Human alphaherpesvirus 2 = experiment: Antiviral activity against HSV2 G in human HEL cells assessed as protection against virus-induced cytopathicity; format: functional, organism-based; details: Human alphaherpesvirus 2, strain G; procedure, shortened: as §1
Coxsackievirus B4 [27] = experiment: Antiviral activity against Coxsackievirus B4 in human HeLa cells assessed as protection against virus-induced cytopathicity; format: functional, organism-based; details: Enterovirus B; procedure, shortened: as §1

For Cc1cc(C)cc(S(=O)(=O)c2c(C(=O)NCCC(N)=O)[nH]c3ccc([N+](=O)[O-])cc23)c1, the EC50 [1] was > 100 µM, the CC50 [2] was > 100 µM and the MCC at 72 h [3] was > 100 µM. The IC50 [4] was > 500 µM, the EC50 [5] was > 10 µM and the IC50 [6] was 5.53 µM. The MCC [7] was 100 µM, the EC50 [8] was > 20 µM and the EC50 [9] was > 100 µM. For the same molecule, the EC50 (Influenza A virus [10]) was > 20 µM, the EC50 (Influenza B virus [11]) was > 20 µM and the EC50 (Punta Toro virus) was > 100 µM. The EC50 (Human respirovirus 3) was > 100 µM, the EC50 (Vaccinia virus) was > 20 µM and the EC50 [12] was > 100 µM. The EC50 (Coxsackievirus B4 [13]) was > 100 µM, the IC50 (CCRF-CEM) was ≥ 500 µM and the MCC at 72 h [14] was > 100 µM. The EC50 (Sindbis virus) was > 100 µM, the EC50 (Influenza A virus [15]) was > 20 µM and the EC50 (Human alphaherpesvirus 1 [16]) was > 20 µM. For the same molecule, the EC50 (Human alphaherpesvirus 1 [17]) was > 20 µM, the IC50 [18] was 0.474 µM and the EC50 (Feline coronavirus) was > 100 µM. The IC50 (L1210) was > 500 µM, the MCC at 72 h [19] was ≥ 20 µM and the EC50 (Influenza A virus H3N2 [20]) was > 20 µM. The CC50 [21] was > 100 µM, the IC50 [22] was 0.204 µM and the EC50 (Felid alphaherpesvirus 1) was > 100 µM. The IC50 [23] was 0.027 µM, the EC50 (Influenza A virus H3N2 [24]) was > 20 µM and the EC50 [25] was 0.0016 µM. For the same molecule, the EC50 (Influenza B virus [26]) was > 20 µM, the EC50 (Human alphaherpesvirus 2) was > 20 µM and the EC50 (Coxsackievirus B4 [27]) was > 100 µM.

In the case of Cc1cc(C)cc(S(=O)(=O)c2c(C(=O)NC(C)C(N)=O)[nH]c3ccc([N+](=O)[O-])cc23)c1 (stereo not drawn), the EC50 [1] is reported as > 100 µM, the CC50 [2] is reported as 82.1 µM and the MCC at 72 h [3] is reported as > 100 µM. The IC50 [4] was 44 µM, the EC50 [5] was > 10 µM and the IC50 [6] was 4.21 µM. The MCC [7] was 100 µM, the EC50 [8] was > 20 µM and the EC50 [9] was > 100 µM. For the same molecule, the EC50 (Influenza A virus [10]) was > 20 µM, the EC50 (Influenza B virus [11]) was > 20 µM and the EC50 (Punta Toro virus) was > 100 µM. For the same molecule, the EC50 (Human respirovirus 3) was > 100 µM, the EC50 (Vaccinia virus) was > 20 µM and the EC50 [12] was > 100 µM. For the same molecule, the EC50 (Coxsackievirus B4 [13]) was > 100 µM, the IC50 (CCRF-CEM) was 66 µM and the MCC at 72 h [14] was > 100 µM. For the same molecule, the EC50 (Sindbis virus) was > 100 µM, the EC50 (Influenza A virus [15]) was > 20 µM and the EC50 (Human alphaherpesvirus 1 [16]) was > 20 µM. For the same molecule, the EC50 (Human alphaherpesvirus 1 [17]) was > 20 µM, the IC50 [18] was 0.362 µM and the EC50 (Feline coronavirus) was > 20 µM. The IC50 (L1210) was 96 µM, the MCC at 72 h [19] was 100 µM and the EC50 (Influenza A virus H3N2 [20]) was > 20 µM. For the same molecule, the CC50 [21] was 95.9 µM, the IC50 [22] was 0.209 µM and the EC50 (Felid alphaherpesvirus 1) was > 20 µM. The IC50 [23] was 0.022 µM, the EC50 (Influenza A virus H3N2 [24]) was > 20 µM and the EC50 [25] was 0.0038 µM. For the same molecule, the EC50 (Influenza B virus [26]) was > 20 µM, the EC50 (Human alphaherpesvirus 2) was > 20 µM and the EC50 (Coxsackievirus B4 [27]) was ≥ 20 µM.

In the case of Cc1cc(C)cc(S(=O)(=O)c2c(C(=O)NC(C)C(N)=O)[nH]c3ccc(Cl)c(F)c23)c1 (stereo not drawn), the EC50 [1] is reported as > 20 µM, the CC50 [2] is reported as 51.4 µM and the MCC at 72 h [3] is reported as 20 µM. For the same molecule, the IC50 [4] was 22 µM, the EC50 [5] was > 10 µM and the IC50 [6] was 6.28 µM. For the same molecule, the MCC [7] was 20 µM, the EC50 [8] was > 20 µM and the EC50 [9] was > 4 µM. For the same molecule, the EC50 (Influenza A virus [10]) was > 4 µM, the EC50 (Influenza B virus [11]) was > 4 µM and the EC50 (Punta Toro virus) was > 20 µM. The EC50 (Human respirovirus 3) was > 20 µM, the EC50 (Vaccinia virus) was > 20 µM and the EC50 [12] was > 4 µM. The EC50 (Coxsackievirus B4 [13]) was 20 µM, the IC50 (CCRF-CEM) was 21 µM and the MCC at 72 h [14] was 100 µM. For the same molecule, the EC50 (Sindbis virus) was > 20 µM, the EC50 (Influenza A virus [15]) was > 4 µM and the EC50 (Human alphaherpesvirus 1 [16]) was > 20 µM. The EC50 (Human alphaherpesvirus 1 [17]) was > 20 µM, the IC50 [18] was 1.52 µM and the EC50 (Feline coronavirus) was > 20 µM. The IC50 (L1210) was 30 µM, the MCC at 72 h [19] was 100 µM and the EC50 (Influenza A virus H3N2 [20]) was > 4 µM. The CC50 [21] was 6.5 µM, the IC50 [22] was 0.27 µM and the EC50 (Felid alphaherpesvirus 1) was > 20 µM. The IC50 [23] was 0.062 µM, the EC50 (Influenza A virus H3N2 [24]) was > 4 µM and the EC50 [25] was 0.0037 µM. For the same molecule, the EC50 (Influenza B virus [26]) was > 4 µM, the EC50 (Human alphaherpesvirus 2) was > 20 µM and the EC50 (Coxsackievirus B4 [27]) was > 4 µM.
